Screening data from PubChem BioAssay.
Apaf-1 inh = blocks human Apaf-1 apoptosome activity. O14727. reconstituted apoptosome caspase-3 activity, DEVD-Rh110 fluorescence. inhibition, % at 20 µM. actives 0.71% (n = 330,000). AID 489030; active = inhibition of at least 40% at 20 µM;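 also: plate controls were DMSO wells for no effect and DEVD-CHO caspase inhibitor wells for full effect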
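System: Apoptosome proteins | Medium: Hepes pH 7.5 with detergent and BSA | Also added: Cytochrome c trigger plus (Z-DEVD)2-Rh110 caspase-3 substrate | Incubation: 30 min compound preincubation, 50 min activation, room temperature | Detection: Rhodamine 110 fluorescence at Ex 480/Em 540 nm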
MEKK2 mut-MEK5 = signal of MEK5 binding to mutant human MEKK2 PB1 domain | percent response, % at 10 µM | AID 1530 | actives 0.35% (n = 290,000) | bead flow cytometry, Alexa488-MEK5 binding to MEKK2 mutant; in the data active = percent response above about 24%, passing the limit was not always enough
Pemphigus Ab inh = blocks pemphigus antibody binding to human desmoglein-3; P32926; DSG3-coupled beads, scFv-anti-DSG3-GFP binding, flow cytometry; active compounds read low; binding (percent of control), % at 10 µM; actives 0.48% (n = 310,000);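 active = binding more than 3 SD below its plate's average and above zero; inconclusive = below that plate limit but binding exactly zero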;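 also: hits lower antibody fragment binding to DSG3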
Target sequence (P32926 whole entry, looked up, the tested form may be a part): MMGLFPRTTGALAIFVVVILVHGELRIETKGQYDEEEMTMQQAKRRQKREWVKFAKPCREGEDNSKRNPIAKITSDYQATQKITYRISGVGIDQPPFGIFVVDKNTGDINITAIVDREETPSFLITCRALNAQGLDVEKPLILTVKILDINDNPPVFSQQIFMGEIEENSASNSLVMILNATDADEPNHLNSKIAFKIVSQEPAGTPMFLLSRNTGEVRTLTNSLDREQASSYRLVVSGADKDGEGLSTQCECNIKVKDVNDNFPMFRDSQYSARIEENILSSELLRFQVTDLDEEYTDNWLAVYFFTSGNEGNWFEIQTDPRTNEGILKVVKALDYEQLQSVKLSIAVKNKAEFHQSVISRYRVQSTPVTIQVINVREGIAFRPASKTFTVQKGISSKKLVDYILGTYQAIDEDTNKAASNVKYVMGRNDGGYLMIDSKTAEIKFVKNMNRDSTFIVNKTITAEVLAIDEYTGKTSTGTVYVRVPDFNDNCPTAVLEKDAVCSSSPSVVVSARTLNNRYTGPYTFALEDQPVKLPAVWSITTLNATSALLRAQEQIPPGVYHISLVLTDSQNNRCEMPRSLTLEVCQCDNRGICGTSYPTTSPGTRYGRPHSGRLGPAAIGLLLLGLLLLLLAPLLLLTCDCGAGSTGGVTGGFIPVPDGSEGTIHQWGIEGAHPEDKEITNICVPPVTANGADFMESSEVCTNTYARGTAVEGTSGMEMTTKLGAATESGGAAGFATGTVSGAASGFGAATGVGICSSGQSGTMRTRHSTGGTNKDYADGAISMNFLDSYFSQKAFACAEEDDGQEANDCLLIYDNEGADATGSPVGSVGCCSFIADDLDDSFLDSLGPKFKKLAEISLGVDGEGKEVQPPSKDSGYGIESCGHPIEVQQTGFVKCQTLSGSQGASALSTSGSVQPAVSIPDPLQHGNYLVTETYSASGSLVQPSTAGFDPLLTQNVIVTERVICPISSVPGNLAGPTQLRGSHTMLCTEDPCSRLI
MEKK3 PB1 HTS = modulators (inhibitors or enhancers) of MEK5 binding to human MEKK3 PB1 domain. Q99759. bead-based flow cytometry, Alexa488-MEK5 binding to MEKK3; actives lie on both sides; 0 = blocked by unlabeled MEK5, 100 = vehicle. binding response (% of control), % at 10 µM. actives 1.4% (n = 290,000). AID 1529;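 active = binding response more than 3 SD above or below the average of its plate-row segment, actives on both sides; inconclusive = wells at one plate position flagged as instrument error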;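 also: Alexa488 bead fluorescence after subtracting the streptavidin-only scavenger bead signal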
UBC13 polyUb = inhibitors of human UBC13 polyubiquitin chain formation; P61088; TR-FRET; inhibition, % at 20 µM; actives 0.47% (n = 330,000); in the data active = inhibition above about 45%, passing the limit was not always enough; inconclusive = no clear call, values can overlap the other calls
MEKK2wt PB1 HTS = raises or lowers MEK5 binding to wildtype human MEKK2 PB1 domain; Q9Y2U5; binding response (% of control), % at 10 µM; actives 1.1% (n = 290,000); bead flow cytometry, Alexa488-MEK5 binding to MEKK2 WT; actives lie on both sides; in the data active = binding response below about 67% or above about 130%; inconclusive = no clear call, values can overlap the other calls; inactive = in between
Apaf-1 inh conf2 = Apaf-1 inhibition, single-dose confirmed; shares compounds with Apaf-1 inh; reconstituted apoptosome, caspase-3 DEVD-Rh110 fluorescence; inhibition, % at 20 µM; actives 25% (n = 1,800);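 active = mean inhibition of at least 40% at 20 µM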;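 also: plate controls were DMSO wells for no effect and DEVD-CHO caspase inhibitor control wells for full effect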
Rh110 interf inh = interferes with Rh110 fluorescence, flagging false Apaf-1 inhibitors. shares compounds with Apaf-1 inh. Rh110 fluorescence interference, quenched caspase reaction. AID 504615. activation (fluorescence interference), % at 20 µM. 1,800 tested, under 10 active;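 active = signal rise of 40% or more at 20 µM, treated as a fluorescence artifact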
Apaf1 inh interf = Apaf-1 inhibitor counter-screen fluorescence artifact. shares compounds with Apaf-1 inh. fluorescence interference counterscreen, Apaf-1 assay format. IC50, µM. 460 tested, under 10 active. AID 588538; call rule not given here
Starred values were filed as active, the others as inactive; u = inconclusive; x = no result shown. Shown are actives, neighbours in structure and some others; about 3.2% of the full set was active somewhere.

SMILES	Apaf-1 inh	MEKK2 mut-MEK5	Pemphigus Ab inh	MEKK3 PB1 HTS	UBC13 polyUb	MEKK2wt PB1 HTS	Apaf-1 inh conf2	Rh110 interf inh	others
O=c1cccccc1NCc1ccccc1	45*	-4	100	101	-18	96	7	6
Oc1c(Br)cc(Br)cc1C=Nc1ccc2c(c1)OCCO2	10	2	100	102	-12	88	x	x
CCOC(=O)Cc1csc(SC(C)C(=O)NC2CCCCC2C)n1 (stereo unspecified)	1	x	114	x	3	x	x	x
O=C(Cc1ccccc1)NC1(O)C(=O)c2ccccc2C1=O	85*	1	92	106	-21	105	69*	7	Apaf1 inh interf=>100
COc1ccc2nc3ccccc3nc2c1N	92*	6	113	101	-371	100	21	-2
COCc1cc(C)nc(SCC(=O)Nc2ccccc2N2CCOCC2)c1C#N	-3	5	x	102	4	103	x	x
Cc1ccc(C)c(S(=O)(=O)N2CCNCC2)c1	-13	2	102	103	-2	105	x	x
CCOc1ccc(NC(=O)c2ccccc2C(=O)c2ccccc2)cc1OCC	-4	5	117	107	-1	107	x	x
COc1cccc(-c2ncc3ccccc3c2COC(=O)c2ccc(C(C)(C)C)cc2)c1	19	x	97	x	-16	x	x	x
CCOc1cc(C(c2c(C)[nH][nH]c2=O)c2c(C)[nH][nH]c2=O)ccc1OS(=O)(=O)c1ccc(C)cc1	41*	2	101	104	-1	101	25	19
O=C(CN1CCc2cc3c(cc2C1)OCCCO3)Nc1cccc([N+](=O)[O-])c1	43*	-3	101	97	1	102	25	-7
Cn1ccc2cc3c(cc21)CCN3C(=O)Nc1cccnc1	66*	x	83	x	-20	x	15	5
Cc1cc(C)c2sc(NNC(=O)c3ccc(S(=O)(=O)N4CCc5ccccc5C4)cc3)nc2c1	3	4	102	106	-63	95	x	x
Cc1cc(NCc2ccccc2)nc2ccccc12	8	3	104	99	13	106	x	x
COCCCNC1=C(Cl)C(=O)c2ccccc2C1=O	33	-16	98	91	-280	89	x	x
Cc1ccc(-n2c(O)c(/C=N/Nc3ccc(S(=O)(=O)N4CCOCC4)cc3[N+](=O)[O-])c3ccccc3c2=O)c(C)c1	51*	-2	92	106	-60	99	31	6
Cc1cccc(OCC(O)Cn2c(=N)n(Cc3ccccc3)c3ccccc32)c1 (stereo unspecified)	58*	-2	107	95	36	116	11	11
COCCNC(=O)c1c(N)n(-c2cccc(C)c2)c2nc3ccccc3nc12	37	3	104	105	-9	103	x	x
N#Cc1c(N)n(CCc2ccc(F)cc2)c2nc3ccccc3nc12	82*	5	108	106	-12	99	19	10
CCc1ccccc1NC(=O)CNC(=O)c1cc(C2CC2)nn1-c1ccccc1	13	x	97	x	2	x	x	x
COc1cccc2c1C(=O)c1ccc3ccccc3c1C2=O	72*	-7	102	99	-8	89	9	4
C[C@H]1CN([C@@H](C)CO)C(=O)Cc2cc(NC(=O)CCC(F)(F)F)ccc2O[C@H]1CN(C)Cc1ccc(-c2ccccc2)cc1	41*	x	98	x	9	x	23	-6
O=[N+]([O-])c1ccc(N2CCCCC2)cc1NCCOc1ccccc1	6	-1	103	97	-16	101	x	x
O=S(=O)(NCC1COc2ccccc2O1)c1ccc2ccccc2c1 (stereo unspecified)	11	-1	103	104	-1	104	x	x
Cc1ncoc1C(=O)Nc1ccc2c(c1)OCCO2	-31	6	101	101	4	102	x	x
SMILES	Apaf-1 inh	MEKK2 mut-MEK5	Pemphigus Ab inh	MEKK3 PB1 HTS	UBC13 polyUb	MEKK2wt PB1 HTS	Apaf-1 inh conf2	Rh110 interf inh	others
CC(=O)N1CCOc2ccc(S(=O)(=O)N(C)c3ccc(C)cc3)cc21	40*	-2	105	101	-4	103	11	0
Cc1cc(Br)c2[nH]cc(CCNC(=O)c3ccco3)c2c1	16	0	105	100	-2	103	x	x
CCOC(=O)N1CCN(CC(=O)Nc2nccs2)CC1	x	x	104	x	x	x	x	x
CC(=O)C1=C(O)C(=O)N(CCc2c[nH]c3ccccc23)C1c1ccco1 (stereo unspecified)	43*	-3	x	99	-37	98	-1	5
CCOC(=O)C1CCN(CC(=O)c2c(C)n(C)c3ccc(OC)cc23)CC1	5	7	110	103	7	107	x	x
CCC(CO)Oc1cc(NCc2ccc(C)cc2)c2ncn(C(C)C)c2c1 (stereo unspecified)	41*	x	115	x	-9	x	22	4
CCN(CC1CCCO1)C(=O)CCc1nnc(CCc2ccccc2)o1 (stereo unspecified)	x	x	104	x	x	x	x	x
COc1ccc(CC(=O)Nc2ccc(-c3nc4cc(C)ccc4o3)c(O)c2)cc1OC	42*	x	x	x	1	x	6	-3
CS(=O)(=O)c1nc(S(=O)(=O)c2ccc(Cl)cc2)c(NCCCN2CCOCC2)s1	-4	1	97	102	-1	104	x	x
Cc1[nH]n(-c2ccccc2)c(=O)c1C=NCc1ccncc1	-4	6	98	103	-20	106	x	x
COc1cccc(-c2ncc3ccccc3c2COC(=O)c2ccco2)c1	-2	x	105	x	29	x	x	x
Cc1ccc(NCCCn2cnc3c(OCc4ccccc4)ncnc32)cc1C	x	x	96	x	x	x	x	x
Cc1nn(CCc2nn[nH]n2)c2nc(-c3ccc(C4CCCCC4)cc3)cc(C(F)(F)F)c12	60*	-10	122	112	-20	85	32	13
CCN(CC)C(=O)C1CCCN(C(=O)Nc2ccc3nsnc3c2)C1 (stereo unspecified)	71*	14	106	111	18	112	12	5
COCCN1C=C2C(=O)C(C)(OC(=O)CCC(=O)OC)C(=O)C(Br)=C2C=C1c1ccc(OC)cc1 (stereo unspecified)	77*	1	89	97	-88	96	84*	7
Cc1cc(Nc2cccc(Cl)c2)nc(NCc2ccccc2)n1	43*	8	108	100	49*	119	15	6
CC(=O)OCCCNc1cc(SCc2ccco2)c2nonc2c1[N+](=O)[O-]	74*	0	x	124	-32	106	0	-2
